# In ChEMBL document CHEMBL4706672 (J Med Chem, 2021):
# Calls of active or inactive are those of the source. No cut-off for these calls is given here.
# Experiments:
# [1] = Upregulation of BACH1 protein levels in human BxPC-3 cells incubated for 16 hrs by proteomic analysis; type: functional
# Summary of the method: (§1)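 BxPC-3 cells exposed 16 h in triplicate (control, PROTAC) or duplicate (other arms); lysed in RIPA at 4 °C, 75 μg protein per sample. Reduced with DTT (1 h, 55 °C), alkylated with 2-chloroacetamide, acetone-precipitated, trypsin-digested overnight at 37 °C, TMT 10plex labelled, relative quantitation by LC-tandem MS.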
# [2] = molecular target: Protein cereblon/Adhesion G-protein coupled receptor G1 (Homo sapiens) (UniProt Q96SW2+Q9Y653); assay: Protac activity at CRBN/ADGRG1 in human BxPC-3 cells assessed as ADGRG1 degradation incubated for 16 hrs by proteomic analysis; type: cell-based
# Chain of Protein cereblon/Adhesion G-protein coupled receptor G1 (Homo sapiens) (Q96SW2 whole entry, looked up): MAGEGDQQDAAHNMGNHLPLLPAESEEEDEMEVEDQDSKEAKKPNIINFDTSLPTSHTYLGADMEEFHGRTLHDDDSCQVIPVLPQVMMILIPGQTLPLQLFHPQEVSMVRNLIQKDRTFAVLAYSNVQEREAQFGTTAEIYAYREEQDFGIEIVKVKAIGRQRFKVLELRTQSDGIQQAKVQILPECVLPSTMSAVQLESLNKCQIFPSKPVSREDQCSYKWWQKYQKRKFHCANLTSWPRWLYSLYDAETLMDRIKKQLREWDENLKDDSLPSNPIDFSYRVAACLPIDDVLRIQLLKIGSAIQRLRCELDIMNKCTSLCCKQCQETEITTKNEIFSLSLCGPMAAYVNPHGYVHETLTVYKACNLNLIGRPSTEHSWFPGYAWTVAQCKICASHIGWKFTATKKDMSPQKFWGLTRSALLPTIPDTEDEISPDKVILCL
# Chain of Protein cereblon/Adhesion G-protein coupled receptor G1 (Homo sapiens) (Q9Y653 whole entry, looked up): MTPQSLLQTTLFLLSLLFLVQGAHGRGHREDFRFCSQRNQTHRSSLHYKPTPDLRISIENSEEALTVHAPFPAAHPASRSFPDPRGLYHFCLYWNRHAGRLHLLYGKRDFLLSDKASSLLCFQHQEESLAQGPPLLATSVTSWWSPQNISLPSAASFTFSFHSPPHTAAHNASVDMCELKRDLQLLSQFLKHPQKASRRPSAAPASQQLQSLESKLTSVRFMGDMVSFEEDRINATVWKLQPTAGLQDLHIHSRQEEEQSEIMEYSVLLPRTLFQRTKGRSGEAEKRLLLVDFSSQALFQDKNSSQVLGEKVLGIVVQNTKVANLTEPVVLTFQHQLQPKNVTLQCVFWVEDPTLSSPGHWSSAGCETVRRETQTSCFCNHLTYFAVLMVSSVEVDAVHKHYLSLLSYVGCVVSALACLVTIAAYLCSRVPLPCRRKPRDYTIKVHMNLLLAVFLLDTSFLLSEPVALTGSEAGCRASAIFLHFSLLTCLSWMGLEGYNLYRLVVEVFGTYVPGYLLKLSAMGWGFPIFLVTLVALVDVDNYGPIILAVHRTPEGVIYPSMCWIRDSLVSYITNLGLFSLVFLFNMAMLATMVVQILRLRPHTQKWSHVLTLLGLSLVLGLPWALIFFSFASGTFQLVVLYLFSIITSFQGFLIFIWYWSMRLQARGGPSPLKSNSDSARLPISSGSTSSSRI
# Summary of the method: (§2)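 TMT 10plex proteomics. […] Samples (75 μg) were reduced with DTT, alkylated with 2-chloroacetamide, acetone-precipitated, trypsin-digested overnight at 37 °C and TMT-labeled for LC-MS/MS relative quantitation.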
# [3] = Upregulation of IL1RL1 protein levels in human BxPC-3 cells incubated for 16 hrs by proteomic analysis; type: functional; summary of the method: as §1
# [4] = Upregulation of AKR1C2 protein levels in human BxPC-3 cells incubated for 16 hrs by proteomic analysis; type: functional; summary of the method: as §1
# [5] = molecular target: Protein cereblon/E3 ubiquitin-protein ligase ZFP91 (Homo sapiens, UniProt Q96SW2+Q96JP5); assay: Protac activity at CRBN/ZFP91 in human MIA PaCa-2 cells assessed as ZF91 protein degradation at 0.1 to 0.5 uM incubated for 16 hrs in presence of proteasome inhibitor carfilzomib by western blot analysis; type: cell-based; details: dose 0.1-0.5 µM
# [6] = molecular target: Protein cereblon/SOSS complex subunit B1 (Homo sapiens) (UniProt Q96SW2+Q9BQ15); assay: Protac activity at CRBN/NABP2 in human BxPC-3 cells assessed as NABP2 degradation incubated for 16 hrs by proteomic analysis; type: cell-based; summary of the method: as §2
# Chain of Protein cereblon/SOSS complex subunit B1 (Homo sapiens) (Q96SW2 whole entry, looked up): as the sequence (Q96SW2 whole entry, looked up) above
# Chain of Protein cereblon/SOSS complex subunit B1 (Homo sapiens) (Q9BQ15 whole entry, looked up): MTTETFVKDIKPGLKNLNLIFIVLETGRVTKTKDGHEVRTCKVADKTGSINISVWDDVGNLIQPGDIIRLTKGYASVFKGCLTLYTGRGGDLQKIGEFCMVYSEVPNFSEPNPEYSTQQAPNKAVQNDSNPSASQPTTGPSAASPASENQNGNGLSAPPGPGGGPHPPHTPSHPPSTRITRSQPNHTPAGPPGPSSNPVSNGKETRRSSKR
# [7] = molecular target: Protein cereblon/Agrin (Homo sapiens) (UniProt Q96SW2+O00468); assay: Protac activity at CRBN/Agrin in human BxPC-3 cells assessed as Agrin degradation incubated for 16 hrs by proteomic analysis; type: cell-based; summary of the method: as §2
# [8] = molecular target: Protein cereblon/Carbohydrate sulfotransferase 14 (Homo sapiens) (UniProt Q96SW2+Q8NCH0); assay: Protac activity at CRBN/CHST14 in human BxPC-3 cells assessed as CHST14 degradation incubated for 16 hrs by proteomic analysis; type: cell-based; summary of the method: as §2
# [9] = molecular target: Protein cereblon/G2/mitotic-specific cyclin-B1 (Homo sapiens) (UniProt P14635+Q96SW2); assay: Protac activity at CRBN/CCNB1 in human BxPC-3 cells assessed as CCNB1 degradation incubated for 16 hrs by proteomic analysis; type: cell-based; summary of the method: as §2
# [10] = molecular target: Protein cereblon/DNA polymerase delta subunit 4 (Homo sapiens) (UniProt Q9HCU8+Q96SW2); assay: Protac activity at CRBN/POLD4 in human BxPC-3 cells assessed as POLD4 degradation incubated for 16 hrs by proteomic analysis; type: cell-based; summary of the method: as §2
# Chain of Protein cereblon/DNA polymerase delta subunit 4 (Homo sapiens) (Q96SW2 whole entry, looked up): as the sequence (Q96SW2 whole entry, looked up) above
# Chain of Protein cereblon/DNA polymerase delta subunit 4 (Homo sapiens) (Q9HCU8 whole entry, looked up): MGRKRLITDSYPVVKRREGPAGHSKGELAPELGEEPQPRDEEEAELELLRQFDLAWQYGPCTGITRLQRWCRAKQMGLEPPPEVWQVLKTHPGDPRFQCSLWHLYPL
# [11] = Upregulation of ABCB6 protein levels in human BxPC-3 cells incubated for 16 hrs by proteomic analysis; type: functional; summary of the method: as §1
# [12] = molecular target: T1, Protein cereblon/Signal transducer and activator of transcription 3 (Homo sapiens, UniProt P40763+Q96SW2); assay: Protac activity at CRBN/STAT3 in human BxPC-3 cells assessed as decrease in STAT3 expression level at 5 uM after 16 hrs by western blot analysis; type: cell-based
# T1 sequence (P40763 2-770 limits assumed): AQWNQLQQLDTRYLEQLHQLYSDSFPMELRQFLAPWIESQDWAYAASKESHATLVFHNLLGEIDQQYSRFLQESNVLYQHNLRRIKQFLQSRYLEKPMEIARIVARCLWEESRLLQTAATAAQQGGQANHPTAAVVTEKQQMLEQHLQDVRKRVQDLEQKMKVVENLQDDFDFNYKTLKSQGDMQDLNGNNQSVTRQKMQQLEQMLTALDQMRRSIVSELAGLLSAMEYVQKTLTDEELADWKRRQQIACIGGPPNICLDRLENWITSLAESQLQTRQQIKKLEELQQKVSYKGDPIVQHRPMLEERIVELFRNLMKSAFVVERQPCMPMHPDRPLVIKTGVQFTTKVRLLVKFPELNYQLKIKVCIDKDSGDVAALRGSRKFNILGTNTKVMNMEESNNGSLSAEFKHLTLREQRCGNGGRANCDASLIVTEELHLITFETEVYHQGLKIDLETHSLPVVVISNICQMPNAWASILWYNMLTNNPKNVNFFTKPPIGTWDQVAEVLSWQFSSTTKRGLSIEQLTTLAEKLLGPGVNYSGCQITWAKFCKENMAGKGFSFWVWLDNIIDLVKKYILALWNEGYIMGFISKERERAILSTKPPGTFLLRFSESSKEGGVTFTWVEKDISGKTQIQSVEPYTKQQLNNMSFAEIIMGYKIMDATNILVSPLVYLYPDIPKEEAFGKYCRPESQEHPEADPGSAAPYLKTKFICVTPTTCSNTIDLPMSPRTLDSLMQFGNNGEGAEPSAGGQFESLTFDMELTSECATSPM
# T1 sequence (Q96SW2 whole entry partner): as the sequence (Q96SW2 whole entry, looked up) above
# Summary of the method: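 BxPC-3 cells seeded at 500 × 10^3 per well in 6-well plates, treated 16 h. Sonication lysis at 4 °C in Tris/NaCl/Triton/SDS buffer pH 7.4 with protease and phosphatase inhibitors, BCA protein assay, SDS-PAGE, PVDF transfer. Probed for STAT3, pSTAT3 and NQO1 with GAPDH loading control; fluorescent secondary detection.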
# [13] = Upregulation of AFF1 protein levels in human BxPC-3 cells incubated for 16 hrs by proteomic analysis; type: functional; summary of the method: as §1
# [14] = Upregulation of MPV17 protein levels in human BxPC-3 cells incubated for 16 hrs by proteomic analysis; type: functional; summary of the method: as §1
# [15] = molecular target: Protein cereblon/E3 ubiquitin-protein ligase DTX3L (Homo sapiens) (UniProt Q96SW2+Q8TDB6); assay: Protac activity at CRBN/DTX3L in human BxPC-3 cells assessed as DTX3L degradation incubated for 16 hrs by proteomic analysis; type: cell-based; summary of the method: as §2
# Chain of Protein cereblon/E3 ubiquitin-protein ligase DTX3L (Homo sapiens) (Q96SW2 whole entry, looked up, other chains not shown): as the sequence (Q96SW2 whole entry, looked up) above
# [16] = Upregulation of ECM1 protein levels in human BxPC-3 cells incubated for 16 hrs by proteomic analysis; type: functional; summary of the method: as §1
# [17] = molecular target: Protein cereblon/Cold shock domain-containing protein E1 (Homo sapiens) (UniProt Q96SW2+O75534); assay: Protac activity at CRBN/CSDE1 in human BxPC-3 cells assessed as CSDE1 degradation incubated for 16 hrs by proteomic analysis; type: cell-based; summary of the method: as §2
# [18] = molecular target: Protein cereblon/Cyclin-D1-binding protein 1 (Homo sapiens) (UniProt Q96SW2+O95273); assay: Protac activity at CRBN/CCNDBP1 in human BxPC-3 cells assessed as CCNDBP1 degradation incubated for 16 hrs by proteomic analysis; type: cell-based; summary of the method: as §2
# [19] = molecular target: T1, Protein cereblon/Signal transducer and activator of transcription 3; assay: Protac activity at CRBN/STAT3 in human BxPC-3 cells assessed as increase in inhibition of STAT3 protein levels at 2 to 3 uM incubated for 16 hrs in presence of protein synthesis inhibitor cycloheximide by western blot analysis; type: cell-based; details: dose 2-3 µM
# Summary of the method: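 BxPC-3 cells pretreated 1 h with cycloheximide, then test agent for 16 h. Lysates immunoblotted for STAT3 and NQO1 against GAPDH, fluorescent imaging.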
# BXPC-3 [20] = assay: Inhibition of colony formation in human BxPC-3 cells assessed as reduction in colony formation at 0.06 to 0.5 uM incubated for 7 to 10 days in presence of NQO1 inhibitor dicoumarol; details: dose 0.06-0.5 µM
# [21] = molecular target: Protein cereblon/Signal transducer and activator of transcription 2 (Homo sapiens) (UniProt Q96SW2+P52630); assay: Protac activity at CRBN/STAT2 in human BxPC-3 cells assessed as STAT2 degradation incubated for 16 hrs by proteomic analysis; type: cell-based; summary of the method: as §2
# [22] = molecular target: Protein cereblon/Nectin-1 (Homo sapiens) (UniProt Q96SW2+Q15223); assay: Protac activity at CRBN/Nectin-1 in human BxPC-3 cells assessed as Nectin-1 degradation incubated for 16 hrs by proteomic analysis; type: cell-based; summary of the method: as §2
# BXPC-3 [23] = assay: Reduction in NQO1 expression in human BxPC-3 cells at 2 to 6 uM incubated for 12 hrs in presence of proteasome inhibitor MG132 by western blot analysis; type: functional, cell-based; details: dose 2-6 µM
# Summary of the method: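 Immunoblot of BxPC-3 cells given a 2 h pretreatment with MG132 at 10 μM, then test agent for 12 h. Cell lysis, BCA assay, SDS-PAGE/PVDF, probed for STAT3, pSTAT3 and NQO1 with GAPDH as reference.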
# [24] = molecular target: Protein cereblon/Protein PRRC2B (Homo sapiens) (UniProt Q96SW2+Q5JSZ5); assay: Protac activity at CRBN/PRRC2B in human BxPC-3 cells assessed as PRRC2B degradation incubated for 16 hrs by proteomic analysis; type: cell-based; summary of the method: as §2
# [25] = molecular target: Protein cereblon/Kunitz-type protease inhibitor 1 (Homo sapiens) (UniProt Q96SW2+O43278); assay: Protac activity at CRBN/SPINT1 in human BxPC-3 cells assessed as SPINT1 degradation incubated for 16 hrs by proteomic analysis; type: cell-based; summary of the method: as §2
# Chain of Protein cereblon/Kunitz-type protease inhibitor 1 (Homo sapiens) (O43278 whole entry, looked up): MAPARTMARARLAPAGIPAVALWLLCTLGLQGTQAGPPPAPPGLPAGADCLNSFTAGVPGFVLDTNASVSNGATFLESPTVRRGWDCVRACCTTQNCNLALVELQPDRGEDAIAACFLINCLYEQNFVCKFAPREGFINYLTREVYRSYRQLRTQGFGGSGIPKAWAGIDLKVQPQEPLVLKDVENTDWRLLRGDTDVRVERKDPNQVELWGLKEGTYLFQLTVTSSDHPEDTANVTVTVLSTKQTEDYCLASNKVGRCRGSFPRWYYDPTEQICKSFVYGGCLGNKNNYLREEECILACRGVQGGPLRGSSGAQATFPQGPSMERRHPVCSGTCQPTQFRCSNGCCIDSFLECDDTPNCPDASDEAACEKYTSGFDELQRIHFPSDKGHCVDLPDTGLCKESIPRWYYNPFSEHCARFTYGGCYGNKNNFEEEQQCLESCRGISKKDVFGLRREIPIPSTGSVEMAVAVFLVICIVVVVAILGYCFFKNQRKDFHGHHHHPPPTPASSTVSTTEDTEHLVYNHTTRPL
# Chain of Protein cereblon/Kunitz-type protease inhibitor 1 (Homo sapiens) (Q96SW2 whole entry, looked up): as the sequence (Q96SW2 whole entry, looked up) above
smiles,measurement,setting,value
O=C1CCC(N2C(=O)c3cccc(NCCCCCC4CCN(CCNC(=O)c5cc6c(o5)C(=O)c5ccccc5C6=O)CC4)c3C2=O)C(=O)N1 (stereo not given),log2FC,[1],0.6
same,log2FC,[2],-0.69
same,log2FC,[3],1.24
same,log2FC,[4],0.6
same,Activity,[5],inactive
same,log2FC,[6],-0.78
same,log2FC,[7],-0.68
same,log2FC,[8],-0.64
same,log2FC,[9],-0.84
same,log2FC,[10],-0.61
same,log2FC,[11],0.68
same,Activity,[12],Active
same,log2FC,[13],0.67
same,log2FC,[14],0.66
same,log2FC,[15],-0.96
same,log2FC,[16],0.76
same,log2FC,[17],-0.75
same,log2FC,[18],-0.59
same,Activity,[19],Active
same,inhibition,BXPC-3 [20],Active
same,log2FC,[21],-0.9
same,log2FC,[22],-0.63
same,Activity,BXPC-3 [23],Active
same,log2FC,[24],-0.63
same,log2FC,[25],-0.85
